This is an account of results in ChEMBL document CHEMBL1139140, “Synthesis, antimycobacterial activity evaluation, and QSAR studies of chalcone derivatives” (2007).

In test [1] the test system is Mycobacterium tuberculosis. In words: Antimicrobial activity against Mycobacterium tuberculosis H37Rv at 50 ug/ml assessed as reduction of relative light units. Details: scale not given: the % may be the effect or the level left. It is filed as functional. In outline: (§1)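 Luciferase reporter phage assay on M. tuberculosis H37Rv. Bacteria (McFarland No.2 suspension) in G7H9, with or without compound, incubated 72 h at 37 °C; two drug-free controls per sample. Phage phAE129 with CaCl2 added, then 4 h at 37 °C. D-luciferin (0.3 mM, citrate pH 4.5) added; RLU read after 10 s integration, duplicate readings averaged. Percent RLU reduction versus control; repeated if control mean RLU <1000.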

The test system of test [2] is Mycobacterium tuberculosis. The test is described as follows: Antimicrobial activity against Mycobacterium tuberculosis H37Rv at 100 ug/ml assessed as reduction of relative light units. The class given is functional. Details: scale not given: the % may be the effect or the level left. In outline: as §1

Turning to `CSc1ccc(/C=C/C(=O)c2ccccc2O)cc1`, the figures for the Activity in test [1] and in test [2] were 68.41% and 90.52%, respectively.

For the compound `CSc1ccc(/C=C/C(=O)c2cccc(O)c2)cc1`, the Activity in test [1] was 31.59%; in test [2], 98.86%.

As to `COc1ccc(/C=C/C(=O)c2ccc(Cl)cc2Cl)cc1OC`, the values for the Activity in test [1] and in test [2] were 0% and 12.17%, respectively.

For `COc1ccccc1/C=C/C(=O)c1cccc([N+](=O)[O-])c1`, the Activity was found to be 84.16% in test [1] and 97.94% in test [2].

Consider `CSc1ccc(/C=C/C(=O)c2ccccc2)cc1`, for which the Activity in test [1] came to 46.29%; in test [2], 66.51%.

With `CSc1ccc(/C=C/C(=O)c2ccc([N+](=O)[O-])cc2)cc1`, the Activity is recorded as 30.95% in test [1] and 48.06% in test [2].

Take `COc1ccccc1/C=C/C(=O)c1ccccc1`: the Activity in test [1] was found to be 66.07%; in test [2], 72.98%.

For the compound `COc1cc(/C=C/C(=O)c2ccccc2)cc(OC)c1OC`, the Activity in test [1] worked out at 43.16%; in test [2] it was 63.9%.

For `COc1ccc(C(=O)/C=C/c2ccc(SC)cc2)cc1`, the figures for the Activity in test [1] and in test [2] were 7.36% and 17.38%, respectively.

With `CN(C)c1ccc(/C=C/C(=O)c2ccc(Cl)cc2Cl)cc1`, the Activity came out at 31.55% in test [1] and 33.8% in test [2].

Take `CSc1ccc(/C=C/C(=O)c2ccc(Cl)cc2Cl)cc1`: the Activity in test [1] and in test [2] was 0% each time.

Consider `COc1ccc(/C=C/C(=O)c2ccccc2)cc1` [4-METHOXY CHALCONE], for which the figures for the Activity in test [1] and in test [2] were 58.75% and 65.08%, respectively.

With `CSc1ccc(/C=C/C(=O)c2cccc([N+](=O)[O-])c2)cc1`, the Activity in test [1] and in test [2] was 0% throughout.

For the compound `CSc1ccc(/C=C/C(=O)c2ccc(O)cc2)cc1`, the Activity in test [1] was determined as 29.25%; in test [2] it was 55.16%.

Regarding `COc1ccc(/C=C/C(=O)c2cccc(O)c2)cc1`, the Activity came out at 98.9% in test [1] and 99.04% in test [2].

In the case of `CSc1ccc(/C=C/C(=O)c2ccc(Br)cc2)cc1`, the Activity was 0% in test [1] and 21.87% in test [2].

On to `COc1ccc(/C=C/C(=O)c2cccc([N+](=O)[O-])c2)cc1OC`, for which the Activity in test [1] was determined as 64.61%; in test [2], 89.27%.

In the case of `COc1ccccc1/C=C/C(=O)c1ccc([N+](=O)[O-])cc1`, the Activity in test [1] was 94.3%; in test [2], 98.15%.

`CN(C)c1ccc(/C=C/C(=O)c2ccccc2)cc1`: the Activity in test [1] amounted to 70.02%; in test [2], 70.18%.

Take `O=C(/C=C/c1ccccc1)c1ccccc1` [CHALCONE]: the Activity in test [1] turned out to be 41.93%; in test [2], 50.64%.

Regarding `CN(C)c1ccc(/C=C/C(=O)c2cccc([N+](=O)[O-])c2)cc1`, the figures for the Activity in test [1] and in test [2] were 90.06% and 96.22%, respectively.

On to `COc1ccc(/C=C/C(=O)c2cccc([N+](=O)[O-])c2)c(OC)c1`, for which the Activity came out at 92.19% in test [1] and 96.45% in test [2].

For the compound `CSc1ccc(/C=C/C(=O)c2ccc(Cl)cc2)cc1`, the Activity in test [1] was determined as 24.06%; in test [2] it was 48.83%.

With `CSc1ccc(/C=C/C(=O)c2ccc(C)cc2)cc1`, the Activity in test [1] was determined as 16.88%; in test [2], 51.59%.

As to `COc1ccc(/C=C/C(=O)c2ccc(C)cc2)cc1`, the Activity amounted to 60.24% in test [1] and 98.52% in test [2].
